Measurements as given in paper PMC3701955 (Bioorganic & medicinal chemistry, 2012).
Like-named read-outs stand apart in the source and are kept apart here.

Assays:
[1] = assay type: in vivo; conditions: female Sprague–Dawley rats, iv; for Biodistribution of radioactivity, Liver / Biodistribution of radioactivity in brain region, Amygdala / Biodistribution of radioactivity in brain region, Basal Hypothalamus / Biodistribution of radioactivity in brain region, Cerebellum / Biodistribution of radioactivity in brain region, Remaining Brain / Biodistribution of radioactivity, Blood / Biodistribution of radioactivity, Heart / Biodistribution of radioactivity, Kidney / Biodistribution of radioactivity, Lung / Biodistribution of radioactivity, Muscle / Biodistribution of radioactivity, Uterus / Biodistribution of radioactivity in brain region, Dorsal Striatum / Biodistribution of radioactivity, Brain: mean ± SD; for Biodistribution of radioactivity, Brain: total brain
OTR of the CNS = target: T1, OTR of the CNS (Rattus norvegicus, UniProt P70536); experiment: PET imaging of the brain using a rat model; assay type: in vivo, Sprague–Dawley rats; conditions: rats, 90 min ([18F]3) or 45 min ([11C]4) scan
T1 sequence (P70536 1-388): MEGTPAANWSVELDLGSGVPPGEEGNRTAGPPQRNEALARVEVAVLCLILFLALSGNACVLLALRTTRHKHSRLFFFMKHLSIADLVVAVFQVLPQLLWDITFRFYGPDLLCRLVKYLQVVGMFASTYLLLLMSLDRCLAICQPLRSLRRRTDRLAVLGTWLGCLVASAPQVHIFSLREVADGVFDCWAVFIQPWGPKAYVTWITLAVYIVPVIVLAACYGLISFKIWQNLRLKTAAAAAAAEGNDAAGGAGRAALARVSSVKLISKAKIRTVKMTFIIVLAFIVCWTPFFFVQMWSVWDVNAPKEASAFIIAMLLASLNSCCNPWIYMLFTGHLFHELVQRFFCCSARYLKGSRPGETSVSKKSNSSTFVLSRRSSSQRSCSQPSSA

OTR and V1aR = experiment: Receptor autoradiography with the radioligand on prairie vole brain slices; assay type: binding; conditions: 70 pM radioligand
How it was run: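 Prairie vole brains were cut at 20 μm from prefrontal cortex through nucleus accumbens and ventral pallidum, stored at −80 °C, and thawed. Sections were dipped in 0.1% paraformaldehyde/PBS pH 7.4 and rinsed in 50 mM Tris pH 7.4. They were incubated 1 h with 70 pM radioiodinated test compound without competitor, then washed in 50 mM Tris + 2% MgCl2 pH 7.4, air-dried, and exposed to film 72 h. Six animals per study.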

1-(4-(3,4-Dihydroquinolin-1(2H)-yl)piperidin-1-yl)-2-(2-(2-[^18F]fluoroethoxy)-4-((1-(methylsulfonyl)piperidin-4-yl)oxy)phenyl)ethanone [[^18F]3]
in vivo stability of the radiolabel (thyroid / bone uptake over time) [1]: appeared to remain intact | Biodistribution of radioactivity, Liver ([1]; 15 min): 1.81 ± 0.36 %ID/g | Biodistribution of radioactivity, Liver ([1]; 30 min): 1.41 ± 0.17 %ID/g | Biodistribution of radioactivity, Liver ([1]; 60 min): 0.98 ± 0.44 %ID/g | Biodistribution of radioactivity, Liver ([1]; 120 min): 1.18 ± 0.18 %ID/g | viability for in vivo PET imaging of brain OTR (OTR of the CNS): not viable for in vivo PET imaging of the OTR of the CNS

CS(=O)(=O)N1CCC(Oc2ccc(CC(=O)N3CCC(N4C(=O)CCc5ccccc54)CC3)c(OC/C=C/[125I])c2)CC1 [[^125I]1, (E)-1-(1-(2-(2-(3-[125I]Iodoallyloxy)-4-(1-(methylsulfonyl)piperidin-4-yloxy)phenyl)acetyl)piperidin-4-yl)-3,4-dihy droquinolin-2(1H)-one]
in vivo stability of the radiolabel (thyroid / bone uptake over time) [1]: broken down readily in vivo at the iodine position | Biodistribution of radioactivity in brain region, Amygdala ([1]; 15 min): 0.09 ± 0.02 %ID/g | Biodistribution of radioactivity in brain region, Basal Hypothalamus ([1]; 15 min): 0.08 ± 0.01 %ID/g | Biodistribution of radioactivity in brain region, Cerebellum ([1]; 15 min): 0.08 ± 0.01 %ID/g | Biodistribution of radioactivity in brain region, Remaining Brain ([1]; 15 min): 0.07 ± 0.01 %ID/g | Biodistribution of radioactivity, Blood ([1]; 15 min): 0.58 ± 0.51 %ID/g | Biodistribution of radioactivity, Heart ([1]; 15 min): 0.82 ± 0.70 %ID/g | Biodistribution of radioactivity, Kidney ([1]; 15 min): 0.96 ± 0.84 %ID/g | Biodistribution of radioactivity, Liver ([1]; 15 min): 5.67 ± 5.08 %ID/g | Biodistribution of radioactivity, Lung ([1]; 15 min): 1.86 ± 1.60 %ID/g | Biodistribution of radioactivity, Muscle ([1]; 15 min): 0.28 ± 0.24 %ID/g | Biodistribution of radioactivity, Uterus ([1]; 15 min): 0.43 ± 0.38 %ID/g | Biodistribution of radioactivity in brain region, Amygdala ([1]; 30 min): 0.07 ± 0.03 %ID/g | Biodistribution of radioactivity in brain region, Basal Hypothalamus ([1]; 30 min): 0.06 ± 0.01 %ID/g | Biodistribution of radioactivity, Blood ([1]; 30 min): 0.58 ± 0.07 %ID/g | Biodistribution of radioactivity, Heart ([1]; 30 min): 0.61 ± 0.18 %ID/g | Biodistribution of radioactivity, Kidney ([1]; 30 min): 0.75 ± 0.07 %ID/g | Biodistribution of radioactivity, Liver ([1]; 30 min): 3.90 ± 0.15 %ID/g | Biodistribution of radioactivity, Lung ([1]; 30 min): 1.41 ± 0.72 %ID/g | Biodistribution of radioactivity, Muscle ([1]; 30 min): 0.26 ± 0.02 %ID/g | Biodistribution of radioactivity, Uterus ([1]; 30 min): 0.41 ± 0.07 %ID/g | Biodistribution of radioactivity in brain region, Amygdala ([1]; 60 min): 0.09 ± 0.02 %ID/g | Biodistribution of radioactivity in brain region, Basal Hypothalamus ([1]; 60 min): 0.06 ± 0.01 %ID/g | Biodistribution of radioactivity in brain region, Dorsal Striatum ([1]; 60 min): 0.04 ± 0.01 %ID/g | Biodistribution of radioactivity, Blood ([1]; 60 min): 0.55 ± 0.27 %ID/g | Biodistribution of radioactivity, Heart ([1]; 60 min): 0.54 ± 0.28 %ID/g | Biodistribution of radioactivity, Kidney ([1]; 60 min): 0.69 ± 0.30 %ID/g | Biodistribution of radioactivity, Liver ([1]; 60 min): 3.09 ± 1.34 %ID/g | Biodistribution of radioactivity, Lung ([1]; 60 min): 1.45 ± 1.04 %ID/g | Biodistribution of radioactivity, Muscle ([1]; 60 min): 0.23 ± 0.11 %ID/g | Biodistribution of radioactivity, Uterus ([1]; 60 min): 0.45 ± 0.23 %ID/g | Biodistribution of radioactivity, Brain ([1]; 60 min): 0.04 ± 0.02 %ID/g | Biodistribution of radioactivity in brain region, Amygdala ([1]; 120 min): 0.06 ± 0.01 %ID/g | Biodistribution of radioactivity in brain region, Cerebellum ([1]; 120 min): 0.03 ± 0.01 %ID/g | Biodistribution of radioactivity in brain region, Dorsal Striatum ([1]; 120 min): 0.03 ± 0.01 %ID/g | Biodistribution of radioactivity in brain region, Remaining Brain ([1]; 120 min): 0.03 ± 0.01 %ID/g | Biodistribution of radioactivity, Blood ([1]; 120 min): 0.38 ± 0.14 %ID/g | Biodistribution of radioactivity, Heart ([1]; 120 min): 0.38 ± 0.06 %ID/g | Biodistribution of radioactivity, Kidney ([1]; 120 min): 0.42 ± 0.10 %ID/g | Biodistribution of radioactivity, Liver ([1]; 120 min): 1.81 ± 0.30 %ID/g | Biodistribution of radioactivity, Muscle ([1]; 120 min): 0.14 ± 0.03 %ID/g | Biodistribution of radioactivity, Uterus ([1]; 120 min): 0.30 ± 0.10 %ID/g | Biodistribution of radioactivity, Brain ([1]; 120 min): 0.02 ± 0.01 %ID/g | autoradiographic binding to brain regions (OTR and V1aR): bind to receptors in the NAcc and VP
